Reference: ChEMBL document CHEMBL3808349, “Antineoplastic Agents. 585. Isolation of Bridelia ferruginea Anticancer Podophyllotoxins and Synthesis of 4-Aza-podophyllotoxin Structural Modifications” (2016)
Converted amounts (≈) assume the structure as drawn.

Key:
Format in all cases: functional
[1] = system: P388; test: Growth inhibition of mouse P388 cells measured after 48 hrs by sulforhodamine B assay; conditions: P388, 48 h, read-out: ED50 (the source's name)
[2] = Growth inhibition of human BxPC3 cells measured after 48 hrs by sulforhodamine B assay; conditions: BXPC-3, 48 h
Summary of the method: (§1)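 Cells were seeded in RPMI1640 with 5% fetal bovine serum and incubated 24 h before serial dilutions of sample were added. After 48 h exposure, cells were fixed with trichloroacetic acid and stained with sulforhodamine B, and optical density was read by plate reader.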

[3] = system: NCI-H460; test: Growth inhibition of human NCI-H460 cells measured after 48 hrs by sulforhodamine B assay; conditions: NCI-H460, 48 h; summary of the method: as §1
[4] = system: MCF7; test: Growth inhibition of human MCF7 cells measured after 48 hrs by sulforhodamine B assay; conditions: MCF7, 48 h; summary of the method: as §1
[5] = Growth inhibition of human KM20L2 cells measured after 48 hrs by sulforhodamine B assay; conditions: KM-20L2, 48 h; summary of the method: as §1
[6] = Growth inhibition of human DU145 cells measured after 48 hrs by sulforhodamine B assay; conditions: DU-145, 48 h; summary of the method: as §1
[7] = Growth inhibition of human SF268 cells measured after 48 hrs by sulforhodamine B assay; conditions: SF-268, 48 h; summary of the method: as §1

Row | Compound | EC50 [1] [µg/mL] | GI50 [2] [µg/mL] | GI50 [3] [µg/mL] | GI50 [4] [µg/mL] | GI50 [5] [µg/mL] | GI50 [6] [µg/mL] | GI50 [7] [µg/mL]
1 | COc1cc(-c2c3c(nc4cc5c(cc24)OCO5)COC3=O)cc(OC)c1OC | 3.6 (≈ 9.11 µM) | 4.1 (≈ 10.4 µM) | 2.8 (≈ 7.08 µM) | 3.4 (≈ 8.6 µM) | 2.1 (≈ 5.31 µM) | 2.4 (≈ 6.07 µM) | 2.4 (≈ 6.07 µM)
2 | COc1cc(C2C3=C(COC3=O)N(CCO)c3cc4c(cc32)OCO4)cc(OC)c1OC (stereo not drawn) | 2 (≈ 4.53 µM) | 0.6 (≈ 1.36 µM) | 0.58 (≈ 1.31 µM) | 0.37 (≈ 0.838 µM) | 0.52 (≈ 1.18 µM) | 1.3 (≈ 2.94 µM) | 0.41 (≈ 0.929 µM)
3 | COc1cc(C2C3=C(COC3=O)N(C3CCCC3)c3cc4c(cc32)OCO4)cc(OC)c1O (stereo not drawn) | – | 0.53 (≈ 1.17 µM) | 0.33 (≈ 0.731 µM) | 0.32 (≈ 0.709 µM) | 2.1 (≈ 4.65 µM) | 0.41 (≈ 0.908 µM) | 0.39 (≈ 0.864 µM)
4 | COc1cc(C2C3=C(COC3=O)Nc3cc(OC)c(OC)c(OC)c32)cc(Br)c1OC (stereo not drawn) | 0.11 (≈ 0.223 µM) | 0.56 (≈ 1.14 µM) | 0.35 (≈ 0.711 µM) | 0.12 (≈ 0.244 µM) | – | 0.42 (≈ 0.853 µM) | 0.11 (≈ 0.223 µM)
5 | COc1cc(C2C3=C(COC3=O)N(CCN3CCOCC3)c3cc4c(cc32)OCO4)cc(OC)c1OC (stereo not drawn) | 2.6 (≈ 5.09 µM) | 3.5 (≈ 6.86 µM) | 3 (≈ 5.88 µM) | 0.89 (≈ 1.74 µM) | 2.5 (≈ 4.9 µM) | 2 (≈ 3.92 µM) | 2.6 (≈ 5.09 µM)
6 | COc1cc(C2C3=C(COC3=O)N(CCCn3ccnc3)c3cc4c(cc32)OCO4)cc(OC)c1OC (stereo not drawn) | 2 (≈ 3.96 µM) | 2.9 (≈ 5.74 µM) | 3 (≈ 5.93 µM) | 0.64 (≈ 1.27 µM) | 2.2 (≈ 4.35 µM) | 2.1 (≈ 4.15 µM) | 2.5 (≈ 4.95 µM)
7 | COc1cc(C2C3=C(COC3=O)N(CCN3CCCCC3)c3cc4c(cc32)OCO4)cc(OC)c1OC (stereo not drawn) | 1.7 (≈ 3.34 µM) | 4.4 (≈ 8.65 µM) | > 10 | > 10 | > 10 | > 10 | > 10
8 | COc1cc(C2C3=C(COC3=O)N(C)c3cc4c(cc32)OCO4)cc(OC)c1OC (stereo not drawn) | 0.027 (≈ 0.0656 µM) | 0.049 (≈ 0.119 µM) | 0.032 (≈ 0.0778 µM) | 0.034 (≈ 0.0826 µM) | 0.032 (≈ 0.0778 µM) | 0.026 (≈ 0.0632 µM) | 0.029 (≈ 0.0705 µM)
9 | COc1cc(C2C3=C(COC3=O)Nc3cc4c(cc32)OCO4)cc(OC)c1O (stereo not drawn) | 0.028 (≈ 0.073 µM) | 0.028 (≈ 0.073 µM) | 0.027 (≈ 0.0704 µM) | 0.025 (≈ 0.0652 µM) | 0.032 (≈ 0.0835 µM) | 0.033 (≈ 0.0861 µM) | 0.026 (≈ 0.0678 µM)
10 | COc1cc(C2C3=C(COC3=O)N(CCN(C)C)c3cc4c(cc32)OCO4)cc(OC)c1OC (stereo not drawn) | 0.18 (≈ 0.384 µM) | 0.43 (≈ 0.918 µM) | 1 (≈ 2.13 µM) | 0.29 (≈ 0.619 µM) | 0.51 (≈ 1.09 µM) | 2.5 (≈ 5.34 µM) | 0.46 (≈ 0.982 µM)
11 | COc1cc(C2C3=C(COC3=O)N(CCc3ccc(F)cc3)c3cc4c(cc32)OCO4)cc(OC)c1O (stereo not drawn) | 0.21 (≈ 0.415 µM) | 1.4 (≈ 2.77 µM) | 0.36 (≈ 0.712 µM) | 0.34 (≈ 0.673 µM) | – | 0.38 (≈ 0.752 µM) | 0.48 (≈ 0.95 µM)
12 | COc1cc(C2C3=C(COC3=O)N(Cc3ccc(F)cc3)c3cc4c(cc32)OCO4)cc(OC)c1OC (stereo not drawn) | 1.9 (≈ 3.76 µM) | 0.046 (≈ 0.091 µM) | 0.031 (≈ 0.0613 µM) | 0.037 (≈ 0.0732 µM) | 0.033 (≈ 0.0653 µM) | 0.047 (≈ 0.093 µM) | 0.03 (≈ 0.0593 µM)
13 | COc1cc(C2C3=C(COC3=O)N(Cc3ccco3)c3cc4c(cc32)OCO4)cc(OC)c1O (stereo not drawn) | 0.89 (≈ 1.92 µM) | 1 (≈ 2.16 µM) | 0.24 (≈ 0.518 µM) | 0.054 (≈ 0.117 µM) | – | 0.39 (≈ 0.842 µM) | 0.061 (≈ 0.132 µM)
14 | COc1cc(C2C3=C(COC3=O)N(C3CCCC3)c3cc4c(cc32)OCO4)cc(OC)c1OC (stereo not drawn) | – | 0.083 (≈ 0.178 µM) | 0.16 (≈ 0.344 µM) | 0.045 (≈ 0.0967 µM) | 0.12 (≈ 0.258 µM) | 0.27 (≈ 0.58 µM) | 0.062 (≈ 0.133 µM)
15 | COc1cc(C2C3=C(COC3=O)N(CCc3ccc([N+](=O)[O-])cc3)c3cc4c(cc32)OCO4)cc(OC)c1OC (stereo not drawn) | – | 0.39 (≈ 0.714 µM) | 0.3 (≈ 0.549 µM) | 0.08 (≈ 0.146 µM) | 0.26 (≈ 0.476 µM) | 0.3 (≈ 0.549 µM) | 0.2 (≈ 0.366 µM)
16 | COc1cc(C2C3=C(COC3=O)N(CCc3ccc(Cl)cc3)c3cc4c(cc32)OCO4)cc(OC)c1OC (stereo not drawn) | 2.6 (≈ 4.85 µM) | 0.54 (≈ 1.01 µM) | 0.3 (≈ 0.56 µM) | 0.34 (≈ 0.634 µM) | 0.37 (≈ 0.69 µM) | 0.31 (≈ 0.578 µM) | 0.35 (≈ 0.653 µM)
17 | O=C1OCC2=C1C(c1cccc3c1OCO3)c1cc3c(cc1N2)OCO3 (stereo not drawn) | 0.17 (≈ 0.484 µM) | 0.065 (≈ 0.185 µM) | 0.021 (≈ 0.0598 µM) | 0.0039 (≈ 0.0111 µM) | – | 0.041 (≈ 0.117 µM) | 0.0089 (≈ 0.0253 µM)
18 | COc1cc(C2C3=C(COC3=O)N(CCc3ccccn3)c3cc4c(cc32)OCO4)cc(OC)c1OC (stereo not drawn) | 2.5 (≈ 4.97 µM) | 0.38 (≈ 0.756 µM) | 0.34 (≈ 0.677 µM) | 0.32 (≈ 0.637 µM) | 0.29 (≈ 0.577 µM) | 0.42 (≈ 0.836 µM) | 0.33 (≈ 0.657 µM)
19 | COc1cc(C2C3=C(COC3=O)N(CCCO)c3cc4c(cc32)OCO4)cc(OC)c1OC (stereo not drawn) | 0.28 (≈ 0.615 µM) | 0.48 (≈ 1.05 µM) | 0.33 (≈ 0.725 µM) | 0.34 (≈ 0.746 µM) | 0.38 (≈ 0.834 µM) | 0.49 (≈ 1.08 µM) | 0.36 (≈ 0.79 µM)
20 | COc1cc(C2C3=C(COC3=O)N(CCc3ccc(F)cc3)c3cc4c(cc32)OCO4)cc(OC)c1OC (stereo not drawn) | 3.3 (≈ 6.35 µM) | 0.9 (≈ 1.73 µM) | 2.3 (≈ 4.43 µM) | 0.42 (≈ 0.808 µM) | 2.4 (≈ 4.62 µM) | 2.5 (≈ 4.81 µM) | 0.52 (≈ 1 µM)
21 | COc1ccc(C2C3=C(COC3=O)Nc3cc(OC)c(OC)c(OC)c32)cc1O (stereo not drawn) | 0.78 (≈ 1.95 µM) | 6.5 (≈ 16.3 µM) | 10.1 (≈ 25.3 µM) | 7 (≈ 17.5 µM) | – | > 10 | 7.3 (≈ 18.3 µM)
22 | COc1cc(C2C3=C(COC3=O)Nc3cc(OC)c(OC)c(OC)c32)cc(OC)c1OC (stereo not drawn) | 1.3 (≈ 2.93 µM) | 5.6 (≈ 12.6 µM) | 3.6 (≈ 8.12 µM) | 1.7 (≈ 3.83 µM) | – | 3.3 (≈ 7.44 µM) | 3.6 (≈ 8.12 µM)
23 | COc1cc(C2C3=C(COC3=O)N(C3CCC3)c3cc4c(cc32)OCO4)cc(OC)c1OC (stereo not drawn) | 0.24 (≈ 0.532 µM) | 0.04 (≈ 0.0886 µM) | 0.028 (≈ 0.062 µM) | 0.026 (≈ 0.0576 µM) | 0.032 (≈ 0.0709 µM) | 0.047 (≈ 0.104 µM) | 0.026 (≈ 0.0576 µM)
24 | COc1cc(C2C3=C(COC3=O)N(C3CCCCC3)c3cc4c(cc32)OCO4)cc(OC)c1OC (stereo not drawn) | 3.4 (≈ 7.09 µM) | 0.17 (≈ 0.355 µM) | 0.27 (≈ 0.563 µM) | 0.052 (≈ 0.108 µM) | 0.24 (≈ 0.5 µM) | 0.27 (≈ 0.563 µM) | 0.066 (≈ 0.138 µM)
25 | COc1cc(C2C3=C(COC3=O)Nc3cc4c(cc32)OCO4)cc(OC)c1OC (stereo not drawn) | 0.0018 (≈ 0.00453 µM) | – | – | – | – | – | –
26 | COc1cc([C@@H]2c3cc4c(c(O[C@@H]5O[C@H](CO)[C@@H](O)[C@H](O)[C@H]5O)c3C[C@H]3COC(=O)[C@@H]32)OCO4)cc(OC)c1OC | 0.21 (≈ 0.364 µM) | > 1 | 0.28 (≈ 0.486 µM) | 0.85 (≈ 1.47 µM) | > 1 | > 1 | 0.27 (≈ 0.468 µM)
27 | COc1cc([C@@H]2c3cc4c(c(O)c3C[C@H]3COC(=O)[C@@H]32)OCO4)cc(OC)c1OC [BETA-PELTATIN A] | 0.0031 (≈ 0.00748 µM) | 0.0012 (≈ 0.0029 µM) | 0.00077 (≈ 0.00186 µM) | 0.00055 (≈ 0.00133 µM) | 0.0076 (≈ 0.0183 µM) | 0.0021 (≈ 0.00507 µM) | 0.0004 (≈ 0.000965 µM)
28 | COc1cc([C@@H]2c3cc4c(cc3C[C@H]3COC(=O)[C@@H]32)OCO4)cc(OC)c1OC [DESOXYPODOPHYLLOTOXIN] | 0.029 (≈ 0.0728 µM) | 0.00044 (≈ 0.0011 µM) | 0.0018 (≈ 0.00452 µM) | 0.0027 (≈ 0.00678 µM) | 0.0014 (≈ 0.00351 µM) | 0.0017 (≈ 0.00427 µM) | 0.00056 (≈ 0.00141 µM)
29 | COc1cc([C@H]2c3cc4c(cc3C[C@H]3COC(=O)[C@H]32)OCO4)cc(OC)c1OC [ISOPICRODEOXYPODOPHYLLOTOXIN] | < 0.1 | – | – | – | – | – | –
30 | COc1cc([C@@H]2c3cc4c(cc3[C@H](O)[C@H]3COC(=O)[C@H]23)OCO4)cc(OC)c1OC [PODOFILOX] | 0.0043 (≈ 0.0104 µM) | – | – | – | – | – | –
